Measurements as given in ChEMBL document CHEMBL1149634, “1-Acylthiosemicarbazides, 1,2,4-triazole-5(4H)-thiones, 1,3,4-thiadiazoles and hydrazones containing 5-methyl-2-benzoxazolinones: synthesis, analgesic-anti-inflammatory and antimicrobial activities” (2007).
In brackets after ≈: the same amount, converted by molar mass.

Legend:
Mus musculus [1] = experiment: Antiinflammatory activity against carrageenan-induced hind paw oedema in mouse assessed as swelling thickness at 50 mg/kg, po after 90 mins; assay type: functional
Procedure, shortened: (§1)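 Fasted mice (n = 5–6) were dosed orally with the sample in 0.5% CMC/water. One hour later, carrageenan (0.5 mg/25 µl in 154 mM saline) was injected subplantar into the right hind paw. The right-minus-left footpad thickness difference was measured with dial gauge callipers every 90 min over 6 h. Inhibition % is calculated versus vehicle control; mean ± SEM, Student's t test.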

Mus musculus [2] = experiment: Antiinflammatory activity against carrageenan-induced hind paw oedema in mouse assessed as inhibition of swelling thickness at 100 mg/kg, po after 180 mins; assay type: functional; settings: 3 h; procedure, shortened: as §1
Staphylococcus aureus = experiment: Antibacterial activity against Staphylococcus aureus ATCC 29213 after 24 hrs by broth microdilution test; assay type: functional; settings: ATCC 29213, 24 h
Procedure, shortened: (§2)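 NCCLS broth microdilution in Mueller-Hinton broth with an inoculum of 5 × 10^5 cfu/mL. Compounds were dissolved in DMSO, diluted in sterile water, and tested as twofold dilutions from 512 to 0.5 µg/mL. Plates were incubated at 35 °C for 24 h. MIC is the lowest concentration preventing visible growth.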

Mus musculus [3] = experiment: Antiinflammatory activity against carrageenan-induced hind paw oedema in mouse assessed as inhibition of swelling thickness at 200 mg/kg, po after 270 mins; assay type: functional; settings: 4.5 h; procedure, shortened: as §1
Mus musculus [4] = experiment: Antiinflammatory activity against carrageenan-induced hind paw oedema in mouse assessed as inhibition of swelling thickness at 100 mg/kg, po after 270 mins; assay type: functional; settings: 4.5 h; procedure, shortened: as §1
Pseudomonas aeruginosa = experiment: Antibacterial activity against Pseudomonas aeruginosa ATCC 27853 after 24 hrs by broth microdilution test; assay type: functional; settings: ATCC 27853, 24 h; procedure, shortened: as §2
Mus musculus [5] = experiment: Antiinflammatory activity against carrageenan-induced hind paw oedema in mouse assessed as inhibition of swelling thickness at 200 mg/kg, po after 360 mins; assay type: functional; settings: 6 h; procedure, shortened: as §1
Mus musculus [6] = experiment: Antiinflammatory activity against carrageenan-induced hind paw oedema in mouse assessed as swelling thickness at 50 mg/kg, po after 270 mins; assay type: functional; procedure, shortened: as §1
Mus musculus [7] = experiment: Antiinflammatory activity against carrageenan-induced hind paw oedema in mouse assessed as swelling thickness at 50 mg/kg, po after 180 mins; assay type: functional; procedure, shortened: as §1
Mus musculus [8] = experiment: Antiinflammatory activity against carrageenan-induced hind paw oedema in mouse assessed as inhibition of swelling thickness at 100 mg/kg, po after 90 mins; assay type: functional; settings: 1.5 h; procedure, shortened: as §1
Candida albicans = experiment: Antifungal activity against Candida albicans ATCC 90028 after 48 hrs by broth microdilution test; assay type: functional; settings: ATCC 90028, 48 h
Procedure, shortened: (§3)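 Yeasts tested by NCCLS M27-A broth microdilution in RPMI 1640 (with L-glutamine, without sodium bicarbonate) with an inoculum of 0.5–2.5 × 10^3 cfu/mL. Compounds were prepared from DMSO solution diluted in water as twofold dilutions from 512 to 0.5 µg/mL. Plates were incubated at 35 °C for 48 h. MIC is the lowest concentration giving no visible growth.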

Mus musculus [9] = experiment: Analgesic activity in mouse assessed as inhibition of acetic acid induced-abdominal writhing at 100 mg/kg, ip by Koster test; assay type: functional; settings: Abdomen, route intraperitoneal
Mus musculus [10] = experiment: Antiinflammatory activity against carrageenan-induced hind paw oedema in mouse assessed as inhibition of swelling thickness at 200 mg/kg, po after 90 mins; assay type: functional; settings: 1.5 h; procedure, shortened: as §1
Candida parapsilosis = experiment: Antifungal activity against Candida parapsilosis ATCC 22019 after 48 hrs by broth microdilution test; assay type: functional; settings: Lodderomyces parapsilosis, ATCC 22019, 48 h; procedure, shortened: as §3
Mus musculus [11] = experiment: Antiinflammatory activity against carrageenan-induced hind paw oedema in mouse assessed as swelling thickness at 50 mg/kg, po after 360 mins; assay type: functional; procedure, shortened: as §1
Escherichia coli = experiment: Antibacterial activity against Escherichia coli ATCC 25922 after 24 hrs by broth microdilution test; assay type: functional; settings: ATCC 25922, 24 h; procedure, shortened: as §2
Mus musculus [12] = experiment: Analgesic activity in mouse assessed as inhibition of hind paw lick at 100 mg/kg, ip by hot plate test; assay type: functional; settings: route intraperitoneal
Pichia kudriavzevii = experiment: Antifungal activity against Candida krusei ATCC 6258 after 48 hrs by broth microdilution test; assay type: functional; settings: ATCC 6258, 48 h; procedure, shortened: as §3
Mus musculus [13] = experiment: Antiinflammatory activity against carrageenan-induced hind paw oedema in mouse assessed as inhibition of swelling thickness at 100 mg/kg, po after 360 mins; assay type: functional; settings: 6 h; procedure, shortened: as §1
Enterococcus faecalis = experiment: Antibacterial activity against Enterococcus faecalis ATCC 29212 after 24 hrs by broth microdilution test; assay type: functional; settings: ATCC 29212, 24 h; procedure, shortened: as §2
Mus musculus [14] = experiment: Toxicity in mouse assessed as ulceration effect at 200 mg/kg; assay type: functional, organism-based; set-up: dose 200 mg/kg
Procedure, shortened: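 Mice given 200 mg/kg orally in the carrageenan oedema study were killed under deep ether anaesthesia 6 h after treatment. Stomachs were opened along the greater curvature and examined under a dissecting microscope for lesions or bleeding. Result is expressed as the ratio of ulcerated animals per group.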

Mus musculus [15] = experiment: Antiinflammatory activity against carrageenan-induced hind paw oedema in mouse assessed as inhibition of swelling thickness at 200 mg/kg, po after 180 mins; assay type: functional; settings: 3 h; procedure, shortened: as §1
Mus musculus [16] = experiment: Antiinflammatory activity against carrageenan-induced hind paw oedema in mouse assessed as swelling thickness at 100 mg/kg, po after 360 mins; assay type: functional; procedure, shortened: as §1

SMILES	Activity (Mus musculus [1]) [%]	inhibition in vivo at 100 mg/kg (Mus musculus [2]) [%]	MIC (Staphylococcus aureus) [mg/L]	inhibition in vivo at 200 mg/kg (Mus musculus [3]) [%]	inhibition in vivo at 100 mg/kg (Mus musculus [4]) [%]	MIC (Pseudomonas aeruginosa) [mg/L]	inhibition in vivo at 200 mg/kg (Mus musculus [5]) [%]	Activity (Mus musculus [6]) [%]	Activity (Mus musculus [7]) [%]	inhibition in vivo at 100 mg/kg (Mus musculus [8]) [%]	MIC (Candida albicans) [mg/L]	inhibition in vivo at 100 mg/kg (Mus musculus [9]) [%]	inhibition in vivo at 200 mg/kg (Mus musculus [10]) [%]	MIC (Candida parapsilosis) [mg/L]	Activity (Mus musculus [11]) [%]	MIC (Escherichia coli) [mg/L]	inhibition in vivo at 100 mg/kg (Mus musculus [12]) [%]	MIC (Pichia kudriavzevii) [mg/L]	inhibition in vivo at 100 mg/kg (Mus musculus [13]) [%]	MIC (Enterococcus faecalis) [mg/L]	other results
Cc1ccc2oc(=O)n(CC(=O)NN)c2c1	92.1	70.5	256 (≈ 1160 µM)	54.7	39.4	256 (≈ 1160 µM)	51.6	108.4	88.7	84.8	128 (≈ 579 µM)	73.8	65.1	128 (≈ 579 µM)	101.1	256 (≈ 1160 µM)	42	128 (≈ 579 µM)	27.4	512 (≈ 2310 µM)	–
CCNC(=S)NNC(=O)Cn1c(=O)oc2ccc(C)cc21	116.7	36.3	256 (≈ 830 µM)	27.8	35.6	512 (≈ 1660 µM)	47.2	139.1	21.5	57.1	256 (≈ 830 µM)	44.4	19.4	256 (≈ 830 µM)	127.8	256 (≈ 830 µM)	18.1	256 (≈ 830 µM)	29.3	512 (≈ 1660 µM)	Activity (Mus musculus [14]): Not toxic; inhibition in vivo at 200 mg/kg (Mus musculus [15]): 54.6%
CC1(C)S[C@@H]2[C@H](NC(=O)[C@H](N)c3ccccc3)C(=O)N2[C@H]1C(=O)O [AMPICILLIN]	–	–	1 (≈ 2.86 µM)	–	–	–	–	–	–	–	–	–	–	–	–	–	–	–	–	–	–
CNC(=S)NNC(=O)Cn1c(=O)oc2ccc(C)cc21	118.2	33.8	512 (≈ 1740 µM)	35.2	–	128 (≈ 435 µM)	27.5	187.2	125.2	64.7	128 (≈ 435 µM)	61.7	58	128 (≈ 435 µM)	188.9	256 (≈ 870 µM)	23.9	128 (≈ 435 µM)	–	256 (≈ 870 µM)	Activity (Mus musculus [14]): Not toxic; Activity (Mus musculus [16]): 85.8%
Cc1ccc2oc(=O)n(CC(=O)N/N=C/c3ccc(Cl)cc3)c2c1	72.5	5.1	> 512	17.2	5.3	> 512	7.7	111.8	89	64.7	128 (≈ 372 µM)	62.5	17.1	256 (≈ 745 µM)	107	> 512	50.7	256 (≈ 745 µM)	4.3	> 512	inhibition in vivo at 200 mg/kg (Mus musculus [15]): 22.8%
Cc1ccc2oc(=O)n(Cc3n[nH]c(=S)n3-c3ccccc3)c2c1	122.8	63.3	256 (≈ 757 µM)	16.7	31.8	256 (≈ 757 µM)	5.5	157.3	115.5	79.8	128 (≈ 378 µM)	49.6	53.2	128 (≈ 378 µM)	147.2	256 (≈ 757 µM)	13	128 (≈ 378 µM)	27.4	256 (≈ 757 µM)	Activity (Mus musculus [14]): Not toxic; inhibition in vivo at 200 mg/kg (Mus musculus [15]): 47.7%
OC(Cn1cncn1)(Cn1cncn1)c1ccc(F)cc1F [FLUCONAZOLE]	–	–	–	–	–	–	–	–	–	–	1 (≈ 3.27 µM)	–	–	8 (≈ 26.1 µM)	–	–	–	64 (≈ 209 µM)	–	–	–
